Measurements taken from paper PMC3087843 (Nature structural & molecular biology, 2011).

Each substance was assayed against T1, human ERAP1 (Homo sapiens, UniProt Q9NZ08, G346D/G514D/K528R/Q730E) (assay: Peptide trimming assay). Settings: 150 μM peptide, 3.5 μg ml^–1 ERAP1, 37°C, 50 mM Tris-HCl pH 7.8, 0.25 g L^–1 BSA, C18 RP-HPLC (Fig. 4a).
Assay type: biochemical
Method in brief: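 Human ERAP1 (allelic variant) was baculovirus-expressed, Ni-NTA purified and treated with carboxypeptidase A at room temperature in PBS. Substrates were HPLC-purified synthetic peptides with mass confirmed by MS. Reactions were stopped with 0.6% (v/v) TFA, and the supernatant was run on C18 RP-HPLC with an acetonitrile gradient in 0.03% (v/v) TFA. Percent substrate cleaved was taken from integrated peak areas.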

T1 sequence (Q9NZ08 whole entry G346D/G514D/K528R/Q730E): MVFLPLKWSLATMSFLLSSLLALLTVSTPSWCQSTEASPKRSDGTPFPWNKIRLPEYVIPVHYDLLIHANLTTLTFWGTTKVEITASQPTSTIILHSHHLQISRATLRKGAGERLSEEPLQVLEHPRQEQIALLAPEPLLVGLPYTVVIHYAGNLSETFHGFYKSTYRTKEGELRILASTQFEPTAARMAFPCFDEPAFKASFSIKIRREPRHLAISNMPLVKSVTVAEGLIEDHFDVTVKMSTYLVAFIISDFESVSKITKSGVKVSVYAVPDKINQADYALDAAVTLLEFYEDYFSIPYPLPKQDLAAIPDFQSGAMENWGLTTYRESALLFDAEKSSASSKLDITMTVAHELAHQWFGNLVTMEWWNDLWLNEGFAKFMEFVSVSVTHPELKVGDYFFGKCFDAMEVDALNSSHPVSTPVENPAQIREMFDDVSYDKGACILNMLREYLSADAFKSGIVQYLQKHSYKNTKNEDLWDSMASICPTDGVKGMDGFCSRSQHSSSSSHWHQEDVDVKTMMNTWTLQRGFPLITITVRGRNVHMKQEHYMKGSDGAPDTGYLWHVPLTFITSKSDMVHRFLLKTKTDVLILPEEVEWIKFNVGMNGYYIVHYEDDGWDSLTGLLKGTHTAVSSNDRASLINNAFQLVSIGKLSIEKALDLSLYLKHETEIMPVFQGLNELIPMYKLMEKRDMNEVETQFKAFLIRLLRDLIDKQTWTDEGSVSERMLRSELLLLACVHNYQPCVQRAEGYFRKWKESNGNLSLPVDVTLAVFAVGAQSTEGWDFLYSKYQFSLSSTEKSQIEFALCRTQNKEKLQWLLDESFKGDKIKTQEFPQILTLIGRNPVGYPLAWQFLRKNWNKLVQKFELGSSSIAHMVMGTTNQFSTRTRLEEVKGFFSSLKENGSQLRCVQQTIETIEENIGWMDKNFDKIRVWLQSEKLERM

Row | Substance | ERAP1 processing of SIINFEKL length variants
1 | FEKL | not long enough to be processed efficiently
2 | INFEKL | not processed appreciably
3 | QLESIINFEKL | processed efficiently
4 | SIINFEKL [reference compound] | not long enough to be processed efficiently

What follows are substances tested against T1, human ERAP1 (assay: Activation of L-AMC hydrolysis by ERAP1 in the presence of peptides). Settings: 100 μM L-AMC, 0–70 μM peptide, 0.87 μg ml^–1 ERAP1, 37°C (Fig. 6c,d).
Assay type: biochemical

Row | Substance | Activation of ERAP1 hydrolysis of L-AMC by increasing peptide concentrations
5 | L(N-Me)VAFKARAF [L^Me] | activated
6 | LVAFKARAF [L-peptide] | activated
7 | R(N-Me)VAEAAFAE | did not activate
